OX1R antag-1: human HCRTR1 antagonism; O43613; CHO/OX1R cells, Fluo-8 calcium fluorescence, orexin A; inhibition, % at 5 µM; 330,000 tested, 0.43% active; AID 434989;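 active means inhibition above its plate's threshold, mean inhibition of all tested compounds on the plate plus 3 SD, cut at about 37% in these data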;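 further: 0% = orexin A challenge wells and 100% = SB-334867-A antagonist wells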
TAAR1 antag: antagonists of human TAAR1 | Q96RJ0 | CHO RD-HGA16 TAAR1, Fluo-8 calcium fluorescence, antagonist | inhibition, % at 3 µM | 360,000 tested, 1.5% active | AID 624466;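 active means inhibition above a per-plate cutoff, the mean inhibition of test compounds on that plate plus 3 SD, cut at about 49% in these data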;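 further: 0% = DMSO plus EC80 beta-PEA response and 100% = DMSO alone without agonist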
Target sequence (Q96RJ0 whole entry, looked up): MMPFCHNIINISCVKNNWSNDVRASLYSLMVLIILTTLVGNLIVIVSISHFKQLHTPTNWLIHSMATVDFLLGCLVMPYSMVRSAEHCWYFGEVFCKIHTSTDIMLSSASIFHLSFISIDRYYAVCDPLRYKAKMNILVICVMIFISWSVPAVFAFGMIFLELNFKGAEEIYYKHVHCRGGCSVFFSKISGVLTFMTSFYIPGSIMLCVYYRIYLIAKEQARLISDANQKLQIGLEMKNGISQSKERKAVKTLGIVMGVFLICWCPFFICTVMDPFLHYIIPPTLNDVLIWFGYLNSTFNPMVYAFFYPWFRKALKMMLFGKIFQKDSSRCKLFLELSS
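Material: CHO RD-HGA16 cells bearing hTAAR1; compound dosing: one-point dosing, 3 µM nominal final; schedule: dye loading 75 min at 37 °C, then 30 min room temperature; measured by: calcium fluorescence with Fluo-8; control set: vehicle and agonist controls; replication: n of 1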
TAAR1 agonist: agonists of human TAAR1 | activation, % at 3 µM | Q96RJ0 | CHO RD-HGA16 TAAR1, Fluo-8 calcium fluorescence; vehicle wells 0%, saturating PEA agonist 100% | 360,000 tested, 0.99% active;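 active means activation above the mean activation of all test compounds in the run plus 3 SD, cut at about 38% in these data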
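System: CHO RD-HGA16 cells carrying human TAAR1 plus Gα16; Incubation: 17-24 h seeding, 75 min 37 °C dye, 30 min RT; Measured by: Fluo-8 fluorescence, 5 s baseline then 140 s kinetic read; Control set: DMSO and PEA EC100; Replication: single well for each compound.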
CHO parental Ca: counter-screen for OX1R antagonists: effect in parental CHO cells; parental CHO-K1, ATP-induced calcium, Fluo-8 fluorescence; inhibition, % at 5.6 µM; 330,000 tested, 0.63% active;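 active means inhibition above that plate's mean sample inhibition plus 3 SD, cut at about 26% in these data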;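 further: 0% = ATP-challenged DMSO wells and 100% = DMSO wells without ATP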
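Material – parental CHO cells · Reagent – ATP stimulus · Compound – single nominal dose of 5.6 µM per compound · Detection – Fluo-8 fluorescence · Read-out basis – percent inhibition of calcium signal · Controls – ATP-challenged DMSO wells low, unchallenged DMSO wells high · Repeats – no replicates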
OX1R antag-2: blocks the human orexin 1 receptor. O43613. OX1R-expressing cells, FRET antagonist read-out. 330,000 tested, 1.8% active. inhibition, % at 6.6 µM; in the data active means inhibition mostly above about 38%, no sharp cut-off; inactive means mostly below about 40%;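 further: 0% = agonist challenge alone and 100% = reference antagonist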
GPR7 antag: antagonists of human GPR7 (neuropeptides B/W receptor 1). AID 1861. P48145. inhibition, % at 4.4 µM. 290,000 tested, 1.1% active. GPR7-expressing cells, fluorescence antagonist assay; in the data active means inhibition above about 16%, passing the limit was not always enough;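 further: cells stimulated with the agonist NPW; 0% = agonist with vehicle and 100% = vehicle without agonist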
Target sequence (P48145 whole entry, looked up): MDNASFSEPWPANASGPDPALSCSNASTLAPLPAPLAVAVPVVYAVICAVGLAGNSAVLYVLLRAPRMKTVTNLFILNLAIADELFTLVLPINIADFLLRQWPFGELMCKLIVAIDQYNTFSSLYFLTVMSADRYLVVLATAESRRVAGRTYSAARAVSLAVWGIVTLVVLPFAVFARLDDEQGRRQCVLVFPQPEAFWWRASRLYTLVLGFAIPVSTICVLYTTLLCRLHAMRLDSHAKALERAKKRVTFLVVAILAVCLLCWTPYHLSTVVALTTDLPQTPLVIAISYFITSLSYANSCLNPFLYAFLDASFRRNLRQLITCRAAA
nonsel antag count: nonselective antagonism, TAAR1 counter-screen | shares compounds with TAAR1 antag | counterscreen cell line, calcium fluorescence, antagonist mode | inhibition, % at 3 µM | 2,400 tested, 77% active | AID 651780; in the data active means inhibition above about 22%;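 further: CHO-Ga16 host cells stimulated with ATP at an EC80 level; 0% = agonist EC80 plus vehicle and 100% = vehicle without agonist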
TAAR1 ant conf: confirmation of human TAAR1 antagonists | shares compounds with TAAR1 antag | TAAR1-expressing cells, fluorescence antagonist read-out | inhibition, % at 3 µM | 2,400 tested, 40% active | AID 651785; in the data active means inhibition above about 49%;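 further: CHO-Ga16 host cells challenged with agonist PEA near its EC80; 0% = agonist at EC80 plus vehicle and 100% = vehicle with no agonist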
Ga16 nonsel ag: nonselective Ga16 agonism, counter-screen; shares compounds with TAAR1 antag; Ga16-expressing cells, calcium fluorescence, agonist counterscreen; activation, % at 3 µM; 2,400 tested, 18% active; AID 651953; in the data active means activation above about 12%;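 further: 0% = vehicle wells and 100% = saturating stimulus response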
TAAR1 ag counter: counter-screen for human TAAR1 antagonists: TAAR1 agonists; AID 651955; activation, % at 3 µM; hTAAR1 cell line, fluorescence activation, agonist mode; shares compounds with TAAR1 antag; 2,400 tested, 2% active; in the data active means activation above about 37%;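 further: CHO cells stably expressing TAAR1 with calcium dye readout; 0% = DMSO vehicle and 100% = full agonist response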
* = called active by the depositor. Hits are enriched below; roughly 4.5% of the tested compounds scored in any of these assays.

`O=C1Nc2ccc(Br)cc2C1=C1CCCCC1` gave OX1R antag-1 -1, TAAR1 antag 76*, TAAR1 agonist 13, CHO parental Ca -17, OX1R antag-2 3, GPR7 antag -7, nonsel antag count 17, TAAR1 ant conf 36, Ga16 nonsel ag 6 and TAAR1 ag counter 7.
For COc1ccc(S(=O)(=O)Nc2ncccn2)cc1 the results were OX1R antag-1 -18, TAAR1 antag 105*, TAAR1 agonist -3, CHO parental Ca 4, OX1R antag-2 9, GPR7 antag -4, nonsel antag count 3, TAAR1 ant conf -1, Ga16 nonsel ag 1 and TAAR1 ag counter 1.
Clc1ccc(OCc2nnc(SCc3nc4ccccc4[nH]3)n2Cc2ccco2)cc1 was read as OX1R antag-1 -17, TAAR1 antag 50*, TAAR1 agonist 7, CHO parental Ca -17, OX1R antag-2 17, GPR7 antag 9, nonsel antag count 45*, TAAR1 ant conf 54*, Ga16 nonsel ag 14* and TAAR1 ag counter 15.
`O=C(NCc1ccccc1)C(c1ccc(O)cc1)N(C(=O)c1cnccn1)c1ccccc1` (stereo not drawn) gave OX1R antag-1 -14, TAAR1 antag 63*, TAAR1 agonist 17, CHO parental Ca -16, OX1R antag-2 -2, GPR7 antag -2, nonsel antag count 34*, TAAR1 ant conf 53*, Ga16 nonsel ag 11 and TAAR1 ag counter 11.
`O=C(N/N=C/c1cccc([N+](=O)[O-])c1)c1ccc2nc[nH]c2c1` gave OX1R antag-1 -10, TAAR1 antag 41, TAAR1 agonist 6, CHO parental Ca -7, OX1R antag-2 38 and GPR7 antag -17.
`COc1cccc(OC)c1OCCOc1ccc(C(=O)c2ccccc2)cc1` gave OX1R antag-1 -17, TAAR1 antag 52*, TAAR1 agonist 8, CHO parental Ca -23, OX1R antag-2 15, GPR7 antag -1, nonsel antag count 31*, TAAR1 ant conf 59*, Ga16 nonsel ag 7 and TAAR1 ag counter 5.
Screening CC(C)(Cc1ccc(O)cc1)NC(=O)CC(=O)N/N=C/c1ccc([N+](=O)[O-])cc1 returned OX1R antag-1 -47, TAAR1 antag 34, TAAR1 agonist 9, CHO parental Ca -14, OX1R antag-2 19 and GPR7 antag 3.
Nc1ccc(C#Cc2ccc3oc4ccccc4c(=O)c3c2)cc1 was read as OX1R antag-1 -17, TAAR1 antag 68*, TAAR1 agonist 10, CHO parental Ca 1, OX1R antag-2 28, nonsel antag count 19, TAAR1 ant conf 23, Ga16 nonsel ag 3 and TAAR1 ag counter 4.
For O=c1c2ccccc2nnn1-c1ccc(Br)cc1 the results were OX1R antag-1 -10, TAAR1 antag -22, TAAR1 agonist 4, CHO parental Ca -19, OX1R antag-2 10 and GPR7 antag -11.
For CC(=O)Nc1ccc(C(=O)Nc2cccc(S(=O)(=O)N(C)c3ccccc3)c2)cc1 the results were OX1R antag-1 -5, TAAR1 antag 52*, TAAR1 agonist 18, CHO parental Ca -19, OX1R antag-2 8, nonsel antag count 33*, TAAR1 ant conf 44, Ga16 nonsel ag 9 and TAAR1 ag counter 5.
CCN(CC(=O)Nc1ccccc1OC)CC(=O)Nc1c(Cl)ccc(C)c1Cl was read as OX1R antag-1 -16, TAAR1 antag 58*, TAAR1 agonist 12, CHO parental Ca -13, OX1R antag-2 12, GPR7 antag -1, nonsel antag count 22*, TAAR1 ant conf 40, Ga16 nonsel ag 8 and TAAR1 ag counter 8.
`C[C@@H]1CN([C@H](C)CO)C(=O)CCCn2cc(nn2)CO[C@H]1CN(C)S(=O)(=O)c1cccc(C#N)c1` gave TAAR1 antag -4 and TAAR1 agonist 3.
For COc1ccc2c(c1)[C@@]1(OCCC=C[C@H]1C)C(=O)N2Cc1ccccc1C(F)(F)F the results were TAAR1 antag -49 and TAAR1 agonist 6.
Screening O=C(NCCCN1CCCCC1)c1ccc(CS(=O)c2ccc(Cl)cc2)o1 (stereo not drawn) returned OX1R antag-1 -23, TAAR1 antag -8, TAAR1 agonist 4, CHO parental Ca -16, OX1R antag-2 5 and GPR7 antag 1.
Screening COc1ccc(-c2csc(NC(=O)C3COc4ccccc4O3)n2)cc1OC (stereo not drawn) returned OX1R antag-1 -21, TAAR1 antag 62*, TAAR1 agonist 5, CHO parental Ca 0, OX1R antag-2 15, GPR7 antag -4, nonsel antag count 29*, TAAR1 ant conf 40, Ga16 nonsel ag 7 and TAAR1 ag counter 5.
`CC(=O)c1cccc(NC(=O)COC(=O)[C@@H](NC(=O)OCc2ccccc2)C(C)C)c1` gave OX1R antag-1 -38, TAAR1 antag 60*, TAAR1 agonist 20, CHO parental Ca -15, OX1R antag-2 19, GPR7 antag -6, nonsel antag count 30*, TAAR1 ant conf 50*, Ga16 nonsel ag 10 and TAAR1 ag counter 14.
`C/C=C/c1cnc2c(c1)C(=O)N([C@@H](C)CO)C[C@H](C)[C@@H](CN(C)S(=O)(=O)c1ccc(C)cc1)O2` gave TAAR1 antag -12 and TAAR1 agonist 0.
For O=C(OCC(=O)N1CCCCC1)c1cc(=O)[nH]c2ccccc12 the results were OX1R antag-1 -21, TAAR1 antag -38, TAAR1 agonist -2, CHO parental Ca -8 and OX1R antag-2 20.
Screening O=c1c2ccccc2oc2ccccc12 returned TAAR1 antag -11 and TAAR1 agonist -1.
For CCOCCCNC(=S)N1CCN(CC)CC1 the results were OX1R antag-1 4, TAAR1 antag 7, TAAR1 agonist 2, CHO parental Ca 1, OX1R antag-2 7 and GPR7 antag 8.

Assay outcomes deposited in PubChem by The Scripps Research Institute Molecular Screening Center.
